Columns and labels:
GABA transporter 2 = target: T1, GABA transporter 2 (Mus musculus, UniProt P31651); assay: Inhibition of GABA uptake at murine BGT-1 expressed in HEK293 cells; format: cell-based
T1 sequence (P31651 whole entry): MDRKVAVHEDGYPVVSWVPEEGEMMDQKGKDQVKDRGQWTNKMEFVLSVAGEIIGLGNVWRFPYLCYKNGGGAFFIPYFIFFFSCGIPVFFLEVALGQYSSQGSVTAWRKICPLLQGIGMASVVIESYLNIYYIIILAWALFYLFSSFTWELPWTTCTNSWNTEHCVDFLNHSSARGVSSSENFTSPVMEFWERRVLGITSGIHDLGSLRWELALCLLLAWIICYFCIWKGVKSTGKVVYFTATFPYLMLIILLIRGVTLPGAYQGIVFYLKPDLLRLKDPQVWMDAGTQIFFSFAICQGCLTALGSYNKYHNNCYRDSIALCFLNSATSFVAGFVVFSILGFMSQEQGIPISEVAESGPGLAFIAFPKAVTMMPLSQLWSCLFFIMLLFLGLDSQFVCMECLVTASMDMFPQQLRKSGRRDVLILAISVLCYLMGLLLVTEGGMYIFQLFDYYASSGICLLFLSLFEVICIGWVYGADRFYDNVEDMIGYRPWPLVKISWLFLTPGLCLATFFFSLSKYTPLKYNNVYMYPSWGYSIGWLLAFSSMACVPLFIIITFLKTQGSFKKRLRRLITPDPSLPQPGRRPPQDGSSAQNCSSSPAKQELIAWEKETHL

[1] = target: Sodium- and chloride-dependent GABA transporter 1 (Mus musculus, UniProt P31648); assay: Inhibition of GABA uptake at murine GAT-1 expressed in HEK293 cells; format: cell-based
GABA transporter 4 = target: T2, GABA transporter 4 (Mus musculus, UniProt P31650); assay: Inhibition of GABA uptake at murine GAT-3 expressed in HEK293 cells; format: cell-based
T2 sequence (P31650 whole entry): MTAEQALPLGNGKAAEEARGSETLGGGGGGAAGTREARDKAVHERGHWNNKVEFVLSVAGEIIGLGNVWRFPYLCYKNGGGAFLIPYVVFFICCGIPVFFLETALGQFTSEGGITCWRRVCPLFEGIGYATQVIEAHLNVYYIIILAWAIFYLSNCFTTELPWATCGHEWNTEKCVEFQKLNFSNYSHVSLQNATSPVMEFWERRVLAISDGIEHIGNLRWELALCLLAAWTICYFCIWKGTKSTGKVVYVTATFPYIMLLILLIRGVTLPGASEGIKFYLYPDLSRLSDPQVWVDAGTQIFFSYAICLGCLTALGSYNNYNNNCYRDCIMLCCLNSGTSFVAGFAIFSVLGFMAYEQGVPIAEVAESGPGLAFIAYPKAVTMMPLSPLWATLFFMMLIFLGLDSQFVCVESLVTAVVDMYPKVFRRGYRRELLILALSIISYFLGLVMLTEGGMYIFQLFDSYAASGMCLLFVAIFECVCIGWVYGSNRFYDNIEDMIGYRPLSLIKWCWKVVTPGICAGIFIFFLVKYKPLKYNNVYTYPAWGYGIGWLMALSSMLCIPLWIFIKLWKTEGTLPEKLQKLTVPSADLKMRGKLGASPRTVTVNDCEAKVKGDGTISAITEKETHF

GABA transporter 3 = target: T3, GABA transporter 3 (Mus musculus, UniProt P31649); assay: Inhibition of GABA uptake at murine GAT-2 expressed in HEK293 cells; format: cell-based
T3 sequence (P31649 whole entry): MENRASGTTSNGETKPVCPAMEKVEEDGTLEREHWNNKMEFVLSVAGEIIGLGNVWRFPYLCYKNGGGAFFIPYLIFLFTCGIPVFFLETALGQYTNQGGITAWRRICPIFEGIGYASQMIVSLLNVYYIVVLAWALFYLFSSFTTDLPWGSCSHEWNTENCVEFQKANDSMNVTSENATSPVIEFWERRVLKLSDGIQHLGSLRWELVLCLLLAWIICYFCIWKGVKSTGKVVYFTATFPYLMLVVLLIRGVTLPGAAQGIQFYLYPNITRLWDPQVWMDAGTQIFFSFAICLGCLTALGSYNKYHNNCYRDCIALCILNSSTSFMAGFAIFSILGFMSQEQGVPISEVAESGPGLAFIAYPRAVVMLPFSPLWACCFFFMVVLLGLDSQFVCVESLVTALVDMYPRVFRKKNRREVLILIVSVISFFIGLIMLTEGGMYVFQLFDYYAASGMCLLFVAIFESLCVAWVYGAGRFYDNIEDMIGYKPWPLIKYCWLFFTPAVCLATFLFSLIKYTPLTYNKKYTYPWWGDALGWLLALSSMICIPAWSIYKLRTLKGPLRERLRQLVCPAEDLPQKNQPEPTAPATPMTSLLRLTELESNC

[2] = target: T4, GABA transporter 3 (Mus musculus) (UniProt P31649); assay: Remaining GABA uptake at murine GAT-2 expressed in HEK293 cells at 100 uM relative to control
T4 sequence (whole entry): T3 sequence (P31649 whole entry)

[3] = target: Sodium- and chloride-dependent GABA transporter 1 (Mus musculus) (UniProt P31648); assay: Remaining GABA uptake at murine GAT-1 expressed in HEK293 cells at 100 uM relative to control
[4] = target: T5, GABA transporter 2 (Mus musculus) (UniProt P31651); assay: Remaining GABA uptake at murine BGT-1 expressed in HEK293 cells at 100 uM relative to control
T5 sequence (whole entry): T1 sequence (P31651 whole entry)

[5] = target: Sodium- and chloride-dependent GABA transporter 1 (Homo sapiens, UniProt P30531); assay: Inhibition of GABA uptake at GAT-1 (unknown origin)
Sodium- and chloride-dependent GABA transporter 1 (Homo sapiens, UniProt P30531), sequence (P30531 whole entry): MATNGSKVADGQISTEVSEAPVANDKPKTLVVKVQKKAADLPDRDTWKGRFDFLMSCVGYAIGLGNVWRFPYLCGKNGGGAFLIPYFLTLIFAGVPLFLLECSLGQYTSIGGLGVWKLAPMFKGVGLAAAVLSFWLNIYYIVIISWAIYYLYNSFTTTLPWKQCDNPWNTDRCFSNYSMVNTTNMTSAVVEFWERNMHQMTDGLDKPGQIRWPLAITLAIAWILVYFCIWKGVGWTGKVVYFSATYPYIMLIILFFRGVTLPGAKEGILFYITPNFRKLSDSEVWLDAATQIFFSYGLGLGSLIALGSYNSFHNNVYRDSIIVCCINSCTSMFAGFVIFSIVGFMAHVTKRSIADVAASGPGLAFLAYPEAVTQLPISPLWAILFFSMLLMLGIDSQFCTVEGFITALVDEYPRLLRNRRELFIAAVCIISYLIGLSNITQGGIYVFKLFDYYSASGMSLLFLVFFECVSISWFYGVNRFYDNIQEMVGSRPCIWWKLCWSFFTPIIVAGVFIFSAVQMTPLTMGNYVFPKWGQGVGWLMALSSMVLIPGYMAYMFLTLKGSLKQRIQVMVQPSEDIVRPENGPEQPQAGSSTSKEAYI

[6] = target: T5, GABA transporter 2 (Mus musculus); assay: Remaining GABA uptake at murine BGT-1 expressed in HEK293 cells at 1 mM relative to control
[7] = Inhibition of GABA uptake at GAT-1 in porcine frontal cortex P2B fraction; format: tissue-based, Sus scrofa
Outline: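 Uptake assay on a P2B membrane preparation from porcine frontal cortex, which predominantly addresses the GAT1 subtype.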

[8] = Inhibition of GABA uptake at GAT-3 in porcine brain stem P2C fraction; parameters: species or system Sus scrofa
Outline: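 Uptake assay on a P2C membrane preparation from porcine brainstem, which predominantly addresses the GAT3 subtype.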

Row | SMILES | IC50 [1] [µM] | IC50 (GABA transporter 4) [µM] | remaining GABA uptake [2] [%] | remaining GABA uptake [4] [%] | other results
1 | COc1ccc(C(/C=C/CN2CCC[C@H](C(=O)O)C2)(c2ccc(OC)cc2)c2ccc(OC)cc2)cc1 | 39.8 | – | – | – | IC50 (GABA transporter 2): 38 µM
2 | NCCC(=O)O [BETA-ALANINE] | 2820 | 34.7 | – | – | IC50 (GABA transporter 2): 331 µM; IC50 (GABA transporter 3): 21.9 µM
3 | O=C(O)[C@@H]1CCCN(CCOCCN2c3ccccc3C=Cc3ccccc32)C1 | – | – | – | – | IC50 [5]: 0.646 µM
4 | O=C(O)CCNCCOCCN1c2ccccc2CCc2ccccc21 | 20.4 | – | 55 | 85 | –
5 | O=C(O)[C@@H]1CCCN(CCOCCN2c3ccccc3CCc3ccccc32)C1 | – | – | – | – | IC50 [5]: 39.8 µM
6 | CC(N)CC(=O)O (racemic) | 50.1 | 83.2 | – | – | IC50 (GABA transporter 2): 813 µM; IC50 (GABA transporter 3): 46.8 µM
7 | COc1ccc(C(OCCNC(C)CC(=O)O)(c2ccc(OC)cc2)c2ccc(OC)cc2)cc1 (racemic) | – | 33.9 | 48 | 73 | remaining GABA uptake [3]: 114%
8 | O=C(O)[C@@H]1CCCN(CCOCCN2c3ccccc3Sc3ccccc32)C1 | – | – | – | – | IC50 [5]: 0.309 µM
9 | COc1ccc(C(OCCNCCC(=O)O)(c2ccc(OC)cc2)c2ccc(OC)cc2)cc1 | – | 42.7 | 40 | 55 | remaining GABA uptake [3]: 57%
10 | COc1ccc(C(OCCN2CCC[C@H](C(=O)O)C2)(c2ccc(OC)cc2)c2ccc(OC)cc2)cc1 | – | – | – | – | IC50 (GABA transporter 2): 30.9 µM
11 | COc1ccc(C(/C=C/CNC(C)CC(=O)O)(c2ccc(OC)cc2)c2ccc(OC)cc2)cc1 (racemic) | – | 60.3 | – | 47 | remaining GABA uptake [3]: 52%; IC50 (GABA transporter 3): 63.1 µM
12 | COc1ccc(C(/C=C/CNCCC(=O)O)(c2ccc(OC)cc2)c2ccc(OC)cc2)cc1 | – | – | 94 | 47 | remaining GABA uptake [3]: 77%
13 | Cl.O=C(O)CCNCCC=C(c1ccccc1)c1ccccc1 | – | – | – | – | pIC50 [7]: 3.94; pIC50 [8]: 3.36
14 | CC(CC(=O)O)NCCOCCN1c2ccccc2Sc2ccccc21 (racemic) | 8.71 | – | – | 74 | IC50 (GABA transporter 3): 40.7 µM

Now from value to compound, other results behind:

Row | IC50 [1] [µM] | IC50 (GABA transporter 4) [µM] | remaining GABA uptake [2] [%] | remaining GABA uptake [4] [%] | SMILES | other results
15 | – | – | 87 | 85 | O=C(O)CCNCCOCCN1c2ccccc2C=Cc2ccccc21 | remaining GABA uptake [3]: 56%
16 | 17.4 | – | 84 | 82 | CC(CC(=O)O)NCCOCCN1c2ccccc2C=Cc2ccccc21 (racemic) | –
17 | 4.57 | – | 82 | 86 | CC(CC(=O)O)NCCC=C(c1ccccc1)c1ccccc1 (racemic) | –
18 | 35.5 | – | 50 | 88 | O=C(O)CCNCCOCCN1c2ccccc2Sc2ccccc21 | –
19 | 13.2 | 339 | – | – | CC(CC(=O)O)NCCOCCN1c2ccccc2CCc2ccccc21 (racemic) | remaining GABA uptake [6]: 69%; IC50 (GABA transporter 3): 214 µM

Source: ChEMBL document CHEMBL2401667, “Synthesis of N-substituted acyclic β-amino acids and their investigation as GABA uptake inhibitors” (Eur J Med Chem, 2013)
